This passage reports viability, differential viability (reversal) and inhibition results from PubChem BioAssay.

Calls of active or inactive are those of the source.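 How the source made its calls, unless noted: active means viability at or below 30% in both replicate assays; inconclusive means viability at or below 30% in just one of the two assays; inactive means the rest.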

Assay [1] in a line: reduced viability of SK-BR-3 breast cancer cells – cell-based, 24 h, human, pilot screen (AID 572;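 active means viability at or below 10% of carrier control in both of two separate runs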;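 further: compound exposure lasted between 18 and 24 h rather than exactly 24 h; 100% = carrier-treated control wells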). Conditions: SK-BR-3 viability, CellTiter-Glo luminescence, at 10 µM, stronger effect = lower value. For orientation: In ATP-based viability assays light output follows the ATP content of the culture.
Assay [2] can be described thus: HUVEC growth inhibition – cell-based, human, primary screen (AID 575).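 Further: 100% = median of untreated cell wells with 0.1% DMSO on each plate.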 Conditions: HUVEC proliferation, CellTiter-Glo luminescence, 72 h; at 10 µM; stronger effect = lower value. An outline of the steps: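 Test system – primary HUVEC, no more than 12 passages · Dosing – one dose, 10 µM final, 0.1% DMSO · Times – 72 h treatment at 37 °C · Measured by – ATP-based CellTiter-Glo luminescent read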

The nature of assay [3]: H69AR cell proliferation blockers – human, duplicate replicates, primary screen (AID 580;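 active means viability at or under a set limit in both replicates, limit being median viability minus 3 SD, cut at about 48% in these data, passing the limit was not always enough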;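 further: 100% = mean luminescence of untreated wells and 0% = no signal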). Conditions: H69AR lung tumor cells viability, ATP luminescence, 72 h; at 10 µM; stronger effect = lower value.
The nature of assay [4]: MRP1 drug-resistance reversers in H69AR cells – cell-based, doxorubicin co-treatment, pilot screen (AID 601;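 active means viability loss from added drug above about 55%, and viability with drug at most 40%, in both replicates, limit read from the data, passing the limit was not always enough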). The note with it: CellTiter-Glo, 72 h, at 10 µM; for differential viability (reversal): stronger effect = higher value.
Assay [5] in a line: yeast transport mutant growth inhibition pilot in 384-well plates, post-Golgi transport modulator project (AID 636; in the data active means inhibition above about 31%). The note with it: absorbance 615 nm, about 18 h, stronger effect = higher value.
A short description of assay [6]: growth suppression of yeast trafficking mutant, preliminary HTS, modulators of trafficking downstream of Golgi apparatus project, 1536-format plate, OD 615 nm (AID 637; in the data active means inhibition above about 30%). Conditions: yeast transport mutant growth, absorbance 615 nm, 18 h; stronger effect = higher value.
Where [7] appears, read: H69AR cells + 2 uM doxorubicin, measured here: viability with 2 uM doxorubicin, stronger effect = lower value.
[8] abbreviates: H69AR cells, compound alone cytotoxicity.

`CC(C)CN(C(=O)c1ccc(=O)n(C)n1)c1nc2ccccc2s1`: the viability in assay [1] was 94% (inactive); in assay [2], 107% (inactive); in assay [3], 90.2% (inactive); in assay [4] (setting [7]) it was 85.2%; in assay [4] (setting [8]) it was 90.2%. Also, in assay [4] (H69AR cells + 2 uM doxorubicin), the differential viability (reversal) was 4.96% (inactive). Moreover, the inhibition was -1.08% (inactive) in assay [5] and 1.09% (inactive) in assay [6].

For the molecule `CCN(CC(=O)Nc1ccc2c(c1)OCCO2)Cc1cc(=O)oc2cc(C)c(C)cc12`, the viability is 93% (inactive) in assay [1]; 82.2% (inactive) in assay [2]; 73.8% (inactive) in assay [3]; 68% in assay [4] (setting [7]); 73.8% in assay [4] (setting [8]). The differential viability (reversal) in assay [4] (H69AR cells + 2 uM doxorubicin) is 5.8% (inactive). Also, the inhibition in assay [5] is -5.75% (inactive); in assay [6] it was 3.09% (inactive).

For the molecule `N#CCC(=O)N1CCn2c1nc1ccccc12`, the viability in assay [1] is 99% (inactive); in assay [2] it was 95% (inactive); in assay [3], 87.7% (inactive); in assay [4] (setting [7]), 88.5%; in assay [4] (setting [8]), 87.7%. Further, the differential viability (reversal) in assay [4] (H69AR cells + 2 uM doxorubicin) is -0.78% (inactive). Besides, the inhibition in assay [5] is 0.13% (inactive); in assay [6], 0.33% (inactive).

In the case of `COc1cccc(-c2csc(N3CCN(CC(=O)Nc4ccc5c(c4)OCO5)CC3)n2)c1`, the viability in assay [1] was 106% (inactive); in assay [2] it was 78.9% (inactive); in assay [3], 80.3% (inactive); in assay [4] (setting [7]), 81.5%; in assay [4] (setting [8]), 80.3%. In assay [4] (H69AR cells + 2 uM doxorubicin), the differential viability (reversal) is -1.21% (inactive). Further, the inhibition in assay [5] is -2.34% (inactive); in assay [6] it was 0% (inactive).

`CS(=O)(=O)N(CC(=O)N1CCCCCC1)c1ccc(Br)cc1`: the viability in assay [1] was 86% (inactive); in assay [2] it was 96.5% (inactive); in assay [3] it was 97.9% (inactive); in assay [4] (setting [7]), 80.6%; in assay [4] (setting [8]), 97.9%. Also, the differential viability (reversal) in assay [4] (H69AR cells + 2 uM doxorubicin) was 17.2% (inactive). Besides, the inhibition in assay [5] is -7.47% (inactive); in assay [6], -10% (inactive).

Turning to `CCCCNC(=O)OCCNC(=O)NC`, the viability was 98% (inactive) in assay [1]; 95.9% (inactive) in assay [2]; 98.1% (inactive) in assay [3]; 90.7% in assay [4] (setting [7]); 98.1% in assay [4] (setting [8]). The differential viability (reversal) in assay [4] (H69AR cells + 2 uM doxorubicin) was 7.46% (inactive). The figures for the inhibition in assay [5] and in assay [6] were -4.05% (inactive) and -5.45% (inactive), respectively.

Take `CCOc1ccc(-c2nc(C#N)c(NCc3ccc4c(c3)OCO4)o2)cc1`: the viability was 68% (inactive) in assay [1]; 58.8% (inactive) in assay [2]; 70.4% (inactive) in assay [3]; 69.6% in assay [4] (setting [7]); 70.4% in assay [4] (setting [8]). Further, in assay [4] (H69AR cells + 2 uM doxorubicin), the differential viability (reversal) is 0.795% (inactive). For the same molecule, the inhibition in assay [5] was 1.03% (inactive); in assay [6] it was -0.5% (inactive).

For the molecule `CCCC(=O)Nc1cnc(NC(=O)c2cccc(F)c2)cc1C`, the viability in assay [1] was 86% (inactive); in assay [2], 90.3% (inactive); in assay [3], 88.7% (inactive); in assay [4] (setting [7]), 82.6%; in assay [4] (setting [8]), 88.7%. Also, the differential viability (reversal) in assay [4] (H69AR cells + 2 uM doxorubicin) was 6.15% (inactive). For the same molecule, the inhibition in assay [5] was 2.47% (inactive); in assay [6], 2.95% (inactive).

With `CN(C)c1nc(Oc2ccc(N)cc2)nc(N(C)C)n1`, the viability is 97% (inactive) in assay [1]; 86.2% (inactive) in assay [2]; 90.1% (inactive) in assay [3]; 96.6% in assay [4] (setting [7]); 90.1% in assay [4] (setting [8]). In addition, the differential viability (reversal) in assay [4] (H69AR cells + 2 uM doxorubicin) is -6.47% (inactive). In addition, the inhibition is -7.73% (inactive) in assay [5] and -2% (inactive) in assay [6].

In the case of `COc1ccc(OC)c(-c2cc(C(=O)NCc3cccs3)no2)c1`, the viability in assay [1] is 101% (inactive); in assay [2], 76.2% (inactive); in assay [3] it was 94.4% (inactive); in assay [4] (setting [7]), 87.1%; in assay [4] (setting [8]), 94.4%. The differential viability (reversal) in assay [4] (H69AR cells + 2 uM doxorubicin) was 7.29% (inactive). Besides, the inhibition was -2.6% (inactive) in assay [5] and -5.74% (inactive) in assay [6].

Regarding `Cc1occc1C(=O)Nc1nnc(C2CCCCC2)s1`, the viability in assay [1] was 109% (inactive); in assay [2], 93.1% (inactive); in assay [3] it was 93.7% (inactive); in assay [4] (setting [7]), 79.6%; in assay [4] (setting [8]), 93.7%. Besides, in assay [4] (H69AR cells + 2 uM doxorubicin), the differential viability (reversal) was 14.1% (inactive). The inhibition in assay [5] was -2.74% (inactive); in assay [6], 10.7% (inactive).

For `O=C(Cn1[nH]c(=O)c2ccccc2c1=O)OCC(=O)N1CCCc2ccccc21`, the viability in assay [1] was 90% (inactive); in assay [2], 101% (inactive); in assay [3] it was 102% (inactive); in assay [4] (setting [7]) it was 88.7%; in assay [4] (setting [8]), 102%. For the same molecule, in assay [4] (H69AR cells + 2 uM doxorubicin), the differential viability (reversal) is 13.7% (inactive). Besides, the figures for the inhibition in assay [5] and in assay [6] were -5.73% (inactive) and -2.55% (inactive), respectively.

As usually defined, the viability is a read-out of living cells in per cent, often relative to untreated cells. The term inhibition denotes the relative decrease from the control value, in per cent.
